Assay [1] concerns the target T1, Muscarinic acetylcholine receptor M4 (Homo sapiens) (UniProt P08173).
T1 sequence (whole entry): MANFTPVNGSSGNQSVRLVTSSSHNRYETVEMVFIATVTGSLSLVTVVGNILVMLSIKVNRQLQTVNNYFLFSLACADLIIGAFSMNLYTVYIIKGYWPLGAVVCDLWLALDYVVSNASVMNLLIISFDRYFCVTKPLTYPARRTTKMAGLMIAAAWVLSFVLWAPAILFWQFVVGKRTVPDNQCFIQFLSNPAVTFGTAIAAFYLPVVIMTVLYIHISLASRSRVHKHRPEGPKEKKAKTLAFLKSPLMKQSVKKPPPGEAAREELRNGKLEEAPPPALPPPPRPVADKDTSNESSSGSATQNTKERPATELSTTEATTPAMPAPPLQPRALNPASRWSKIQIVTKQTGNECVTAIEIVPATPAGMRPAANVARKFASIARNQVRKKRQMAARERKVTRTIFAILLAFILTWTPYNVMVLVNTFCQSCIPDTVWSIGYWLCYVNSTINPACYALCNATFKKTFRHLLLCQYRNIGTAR
Put plainly: Activity at human M4 receptor assessed as inhibition of forskolin-stimulated cAMP accumulation relative to carbachol. It counts as functional. (Changes in cAMP serve as a functional read-out for many G protein-coupled receptors.)

Assay [2] addresses T2, Muscarinic acetylcholine receptor M5 (Homo sapiens) (UniProt P08912).
T2 sequence (whole entry): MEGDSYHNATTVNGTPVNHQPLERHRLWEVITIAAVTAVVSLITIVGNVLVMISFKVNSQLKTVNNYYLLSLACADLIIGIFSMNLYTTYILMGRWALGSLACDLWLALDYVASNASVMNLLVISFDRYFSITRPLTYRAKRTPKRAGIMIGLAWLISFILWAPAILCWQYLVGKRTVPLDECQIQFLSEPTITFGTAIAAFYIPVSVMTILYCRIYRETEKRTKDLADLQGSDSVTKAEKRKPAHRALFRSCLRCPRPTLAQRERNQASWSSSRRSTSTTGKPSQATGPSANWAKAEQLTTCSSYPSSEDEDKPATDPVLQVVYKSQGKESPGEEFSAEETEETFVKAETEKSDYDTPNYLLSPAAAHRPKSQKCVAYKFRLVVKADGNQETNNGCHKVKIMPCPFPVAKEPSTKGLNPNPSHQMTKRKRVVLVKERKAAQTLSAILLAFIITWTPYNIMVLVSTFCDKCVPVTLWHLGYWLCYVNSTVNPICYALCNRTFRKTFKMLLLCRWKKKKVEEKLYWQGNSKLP
Put plainly: Agonist activity at human M5 receptor expressed in A9 L cells assessed as stimulation of phosphoinositide hydrolysis relative to carbachol. Type of assay: functional, cell-based. The settings on record: L929. Summed up:
(§1)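 A9 L cells stably expressing the receptor, seeded 24 h, labelled overnight with 10 µCi/mL [3H]inositol in inositol-free DMEM; ligands in HBSS with 10 mM LiCl, 20 mM HEPES, 37 °C, 1 h; formic acid extraction, inositol phosphates counted by SPA beads.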

Assay [3] deals with T3, Muscarinic acetylcholine receptor M1 (Homo sapiens), P11229 [Q185E].
T3 sequence (whole entry): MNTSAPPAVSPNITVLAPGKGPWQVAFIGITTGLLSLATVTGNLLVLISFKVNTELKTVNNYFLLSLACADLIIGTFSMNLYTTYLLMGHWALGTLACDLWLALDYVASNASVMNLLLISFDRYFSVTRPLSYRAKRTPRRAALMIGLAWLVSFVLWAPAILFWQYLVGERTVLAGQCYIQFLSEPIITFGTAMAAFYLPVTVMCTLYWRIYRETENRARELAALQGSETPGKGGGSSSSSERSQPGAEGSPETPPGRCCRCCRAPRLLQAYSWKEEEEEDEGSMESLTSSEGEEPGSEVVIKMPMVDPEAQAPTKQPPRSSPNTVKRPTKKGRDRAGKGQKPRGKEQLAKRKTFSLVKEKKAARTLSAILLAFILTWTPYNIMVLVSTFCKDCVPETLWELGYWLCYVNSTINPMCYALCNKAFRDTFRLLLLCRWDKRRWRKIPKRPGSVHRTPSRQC
As to the kind of experiment: Agonist activity at human M1 receptor Q185E mutant expressed in A9 L cells assessed as stimulation of phosphoinositide hydrolysis relative to carbachol. Type of assay: functional, cell-based. The following applies: L929. Summed up:
as §1

The target of assay [4] is T4, Muscarinic acetylcholine receptor M1/M5 chimeric protein (Homo sapiens) (UniProt P11229+P08912). Put plainly: Agonist activity at human M1/M5(o3) chimeric receptor expressed in A9 L cells assessed as stimulation of phosphoinositide hydrolysis relative to carbachol. Type of assay: functional, cell-based. The settings on record: L929. Summed up: as §1
T4 sequence (P11229 whole entry, looked up, change not shown, one chain of several): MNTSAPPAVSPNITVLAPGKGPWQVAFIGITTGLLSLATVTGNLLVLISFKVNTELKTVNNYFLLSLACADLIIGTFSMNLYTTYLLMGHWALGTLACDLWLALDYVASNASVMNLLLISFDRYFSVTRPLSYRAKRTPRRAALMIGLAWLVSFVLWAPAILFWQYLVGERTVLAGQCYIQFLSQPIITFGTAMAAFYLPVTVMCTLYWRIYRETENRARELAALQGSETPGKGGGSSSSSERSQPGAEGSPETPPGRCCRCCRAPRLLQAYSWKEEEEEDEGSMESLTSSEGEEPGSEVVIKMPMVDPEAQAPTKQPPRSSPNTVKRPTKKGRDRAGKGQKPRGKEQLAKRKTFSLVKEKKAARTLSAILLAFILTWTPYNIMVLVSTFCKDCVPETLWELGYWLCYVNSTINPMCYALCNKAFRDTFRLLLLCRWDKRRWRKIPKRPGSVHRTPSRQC
For assay [5], the target named is T5, Muscarinic acetylcholine receptor M1 (Homo sapiens) (UniProt P11229).
T5 sequence (whole entry): T3 sequence (whole entry) with E185Q
Put plainly: Agonist activity at human M1 receptor expressed in A9 L cells assessed as stimulation of phosphoinositide hydrolysis relative to carbachol. It counts as functional, cell-based. The following applies: L929. Summed up: as §1

The subject of assay [6] is T6, Muscarinic acetylcholine receptor M1 (Homo sapiens), P11229 [E170K].
T6 sequence (whole entry): T3 sequence (whole entry) with E170K, E185Q
Put plainly: Agonist activity at human M1 receptor E170K mutant expressed in A9 L cells assessed as stimulation of phosphoinositide hydrolysis relative to carbachol. It counts as functional, cell-based. The settings on record: L929. The procedure, abridged:
as §1

Assay [7] addresses T4, Muscarinic acetylcholine receptor M1/M5 chimeric protein (Homo sapiens). Put plainly: Agonist activity at human M1/M5(o2) chimeric receptor expressed in A9 L cells assessed as stimulation of phosphoinositide hydrolysis relative to carbachol. It counts as functional, cell-based. The settings on record: L929. Summed up: as §1
The target is the same in assay [8]. As to the kind of experiment: Agonist activity at human M1/M5(o2o3) chimeric receptor expressed in A9 L cells assessed as stimulation of phosphoinositide hydrolysis relative to carbachol. Type of assay: functional, cell-based. The settings on record: L929. The procedure, abridged: as §1

This passage reports Imax, Activity and Smax results from ChEMBL document CHEMBL1138216, “Design and synthesis of novel derivatives of the muscarinic agonist tetra(ethylene glycol)(3-methoxy-1,2,5-thiadiazol-4-yl) [3-(1-methyl-1,2,5,6-tetrahydropyrid-3-yl)-1,2,5-thiadiazol-4-yl] ether (CDD-0304): effects of structural modifications on the binding and activity at muscarinic receptor …” (J Med Chem, 2006).

Where a chain is given by its changes, count along the chain named. Calls of active or inactive are those of the source. The rule behind the calls is not given here.

For the compound `COc1nsnc1OCCOCCOCCOCCOc1nsnc1C1=CCCN(C)C1`, the Imax in assay [1] was determined as 40%. The outcome in assay [2] was inactive. The Smax in assay [3] stood at 14%; in assay [4], 9.7%; in assay [5] it was 47%; in assay [6] it was 27%; in assay [7] it was 20%; in assay [8] it was 5.3%.

Turning to `CCCCCCOc1nsnc1C1=CCCN(C)C1` [XANOMELINE], the Imax in assay [1] came to 77%. Moreover, the Smax turned out to be 43% in assay [2]; 86% in assay [3]; 21% in assay [4]; 71% in assay [5]; 31% in assay [6]; 75% in assay [7]. In addition, the Smax in assay [8] stood at 20%.
